pIC50: −log10 of the molar value.
Assays:
Mus musculus [1] = test: Compound( 20 mg/kg) was tested for antinociceptive responses induced in hot plate test in mice after an iv dose of acetorphan 10 mg/kg.; format: functional
Outline: (§1)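 Male Swiss mice (20–22 g) given compound as disulfide form iv, coadministered with acetorphan 10 mg/kg, in ethanol (10%)/cremophor EL (10%)/water (80%) vehicle, 0.1 mL per 10 g; controls got vehicle. Hot plate at 55 ± 0.5 °C 15 min later; jump latency recorded, cut-off 240 s. % analgesia = (test − control latency)/(cut-off − control latency) × 100; ANOVA then Dunnett's t test.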

Mus musculus [2] = test: Compound( 10 mg/kg) was tested for antinociceptive responses induced in hot plate test in mice after an iv dose of acetorphan 10 mg/kg.; format: functional; outline: as §1
Mus musculus [3] = test: Compound( 5 mg/kg) was tested for antinociceptive responses induced in hot plate test in mice after an iv dose of acetorphan 10 mg/kg.; format: functional
Outline: (§2)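 Male Swiss mice (20–22 g); agents given iv under disulfide form together with acetorphan 10 mg/kg, in ethanol 10%/cremophor EL 10%/water 80% at 0.1 mL per 10 g; vehicle-injected controls. Jump latency read on hot plate at 55 ± 0.5 °C 15 min after injection, cut-off 240 s. % analgesia = (test − control latency)/(cut-off − control latency) × 100; ANOVA then Dunnett's t test.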

Mus musculus [4] = test: Compound( 5 mg/kg) was tested for antinociceptive responses induced in hot plate test in mice(% analgesia) after an iv dose of acetorphan 10 mg/kg.; format: functional; outline: as §1
Aminopeptidase N [5] = target: T1, Aminopeptidase N (Sus scrofa, UniProt P15145); test: Compound was tested for inhibitory potency against aminopeptidase N from hog kidney, using [3H]Leu-enkephalin as substrate
T1 sequence (P15145 whole entry): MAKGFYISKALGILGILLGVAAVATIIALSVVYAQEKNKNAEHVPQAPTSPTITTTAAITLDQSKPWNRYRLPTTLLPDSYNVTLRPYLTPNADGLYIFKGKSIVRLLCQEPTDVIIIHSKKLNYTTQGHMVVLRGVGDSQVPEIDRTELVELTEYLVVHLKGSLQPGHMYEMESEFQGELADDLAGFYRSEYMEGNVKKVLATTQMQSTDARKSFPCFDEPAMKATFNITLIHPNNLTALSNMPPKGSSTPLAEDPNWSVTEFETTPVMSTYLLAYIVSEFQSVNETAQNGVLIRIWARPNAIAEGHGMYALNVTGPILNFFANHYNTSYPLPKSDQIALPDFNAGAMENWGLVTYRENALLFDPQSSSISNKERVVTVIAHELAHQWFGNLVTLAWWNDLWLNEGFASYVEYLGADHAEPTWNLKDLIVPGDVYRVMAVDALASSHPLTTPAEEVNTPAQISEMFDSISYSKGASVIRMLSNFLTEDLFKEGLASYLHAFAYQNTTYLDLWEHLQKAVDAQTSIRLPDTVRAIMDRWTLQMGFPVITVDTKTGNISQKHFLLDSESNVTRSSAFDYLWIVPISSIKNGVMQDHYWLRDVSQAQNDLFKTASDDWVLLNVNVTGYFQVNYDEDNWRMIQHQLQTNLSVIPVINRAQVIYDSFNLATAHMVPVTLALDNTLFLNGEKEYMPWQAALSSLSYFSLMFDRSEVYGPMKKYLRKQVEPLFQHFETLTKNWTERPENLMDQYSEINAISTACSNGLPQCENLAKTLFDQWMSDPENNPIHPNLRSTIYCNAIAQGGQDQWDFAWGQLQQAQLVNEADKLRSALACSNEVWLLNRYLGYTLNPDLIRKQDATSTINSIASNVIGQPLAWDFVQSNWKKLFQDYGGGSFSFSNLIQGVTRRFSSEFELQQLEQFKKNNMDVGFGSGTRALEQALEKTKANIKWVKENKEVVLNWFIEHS
Outline: (§3)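 Hog kidney APN preincubated 15 min at 25 °C with rising inhibitor concentrations in 50 mM Tris-HCl pH 7.4; thiols supplied as disulfides reduced in situ with 100 equiv DTT. [3H]Tyr1-Leu5-enkephalin added at 10 nM final (Km 50 μM); reaction stopped after 15 min with HCl. Released [3H]Tyr separated on polystyrene beads; IC50 determined.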

Mus musculus [6] = test: Compound (20 mg/kg) was tested for antinociceptive responses induced in hot plate test in mice after an iv dose of acetorphan 10 mg/kg.; format: functional; outline: as §2
Mus musculus [7] = test: Compound (10 mg/kg) was tested for antinociceptive responses induced in hot plate test in mice after an iv dose of acetorphan 10 mg/kg.; format: functional; outline: as §2
Aminopeptidase N [8] = target: T1, Aminopeptidase N; test: Inhibition of [3H]Leu-enkephalin binding to Aminopeptidase N from hog kidney; outline: as §3
Mus musculus [9] = test: Compound (40 mg/kg) was tested for antinociceptive responses induced in hot plate test in mice after an iv dose of acetorphan 10 mg/kg.; format: functional; outline: as §2

SMILES	pIC50 (Aminopeptidase N [8])	Jump latency time (Mus musculus [6]) [s]	Jump latency time (Mus musculus [9]) [s]	also measured
NC(CS)Cc1ccccc1 (centres undefined)	–	–	–	Jump latency time (Mus musculus [1]): 204.2 s; Jump latency time (Mus musculus [2]): 147.9 s; Jump latency time (Mus musculus [3]): 90 s; ED50 (Mus musculus [4]): 12 mg/kg
NC(CC(=O)O)Cc1ccccc1 (centres undefined)	–	–	–	pIC50 (Aminopeptidase N [5]): 3.10
C[S+]([O-])CCC(N)CS (centres undefined)	–	240	–	Jump latency time (Mus musculus [3]): 216.9 s; Jump latency time (Mus musculus [7]): 236 s
NC(CS)CC1CCCCC1 (centres undefined)	–	–	–	pIC50 (Aminopeptidase N [5]): 7.35
NC(Cc1ccccc1)CP(=O)(O)O (centres undefined)	3.30	–	–	–
CC(C)(C)SCC(N)CS (centres undefined)	7.40	–	–	–
CSCCC(N)CS (centres undefined)	–	240	–	Jump latency time (Mus musculus [3]): 200.8 s; Jump latency time (Mus musculus [7]): 225.4 s
CNC(CS)CC(C)C (centres undefined)	5.40	–	–	–
NC(CS)Cc1ccc(O)cc1 (centres undefined)	–	119	166.4	Jump latency time (Mus musculus [3]): 112.9 s; pIC50 (Aminopeptidase N [5]): 7.35
CC(C)CC(N)CS (centres undefined)	7.66	225.6	240	–
NC(CS)c1ccccc1 (centres undefined)	–	–	–	pIC50 (Aminopeptidase N [5]): 7.60

Continued, in another order:

pIC50 (Aminopeptidase N [8])	SMILES	Jump latency time (Mus musculus [6]) [s]	Jump latency time (Mus musculus [9]) [s]	also measured
7.05	NC(CS)CSCc1ccccc1 (centres undefined)	232.2	233.6	–
4.10	NC(CSCc1ccccc1)Cc1ccccc1 (centres undefined)	–	–	–
3.80	SCC(Cc1ccccc1)NCc1ccccc1 (centres undefined)	–	–	–
6.89	NC(CS)Cc1ccc2ccccc2c1 (centres undefined)	106.6	132.8	–
7.25	NC(CS)COCc1ccccc1 (centres undefined)	166.5	229.4	–

From ChEMBL document CHEMBL1125423, “Potent and systemically active aminopeptidase N inhibitors designed from active-site investigation” (J Med Chem, 1992)
